In one data set the test system is HeLa. Briefly: Antiproliferative activity against human HeLa cells assessed as reduction in cell number incubated for 72 hrs. In kind it is functional.
Data set [1] is described as follows: Colloidal stability of the compound in nanoparticle form at 0.5 mg/mL at acidic pH conditions. The format is physicochemical. In outline: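 Zeta potential was measured against pH at 0.5 mg/mL nanoparticle concentration and fixed ionic strength (1 mM KCl). pH was adjusted across 2–12 with 0.1 M NaOH or HCl. Hydrodynamic diameter was also followed over the same range.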

The test system of the next data set is MCF7. As to the kind of experiment: Antiproliferative activity against human MCF7 cells assessed as reduction in cell number incubated for 72 hrs. In kind it is functional. Conditions: MCF7, 72 h; call rule not given here.
A short description of data set [2]: Drug metabolism assessed as Celite-supported formulation of Pseudomonas cepacia lipase PS-mediated 2-Amino-N-((S)-1,2,3-trimethoxy-10-methylsulfanyl-9-oxo-5,6,7,9-tetrahydro-benzo[a]heptalen-7-yl)-acetamide trifluoroacetic acid formation in presence of pH 7 phosphate buffer by reversed-phase HPLC. The format is ADME.
Data set [3] in a line: Self-assembling property assessed as polydispersity index by dynamic light scattering method. In kind it is physicochemical.
Data set [4] in a line: Stability assessed as Celite-supported formulation of Pseudomonas cepacia lipase PS-mediated drug hydrolysis in presence of pH 7 phosphate buffer by reversed-phase HPLC. The format is ADME. The following applies: read-out: Drug degradation.
In another data set the test system is HepG2. As to the kind of experiment: Antiproliferative activity against human HepG2 cells assessed as reduction in cell number incubated for 72 hrs. In kind it is functional. Conditions: HepG2, 72 h.
Data set [5] can be described thus: Drug metabolism assessed as Celite-supported formulation of Pseudomonas cepacia lipase PS-mediated 4-((4-(4-(1,2-diphenylbut-1-enyl)phenylamino)-4-oxobutyl)disulfanyl)butanoic acid formation in presence of pH 7 phosphate buffer by reversed-phase HPLC. In kind it is ADME.
A short description of data set [6]: Colloidal stability of the compound in nanoparticle form in Ph 7 PBS at 0.5 mg/mL in presence of 10 to 100 mM KCl. In kind it is physicochemical. Conditions: buffer. In outline:
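Nanoparticles were held at 0.5 mg/mL in PBS buffered to pH 7.4, with KCl at 0, 10, 25, 50 and 100 mM. Zeta potential and hydrodynamic diameter were recorded at each ionic strength.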

Data set [7] can be described thus: Self-assembling property assessed as hydrodynamic diameter by dynamic light scattering method. In kind it is physicochemical.
Data set [8] can be described thus: Self-assembling property assessed as zeta potential by dynamic light scattering method. The format is physicochemical.
Data set [9] is described as follows: Drug level treated with 4-{3-[4-(1,2-Diphenyl-but-1-enyl)-phenylcarbamoyl]-propyldisulfanyl}-butyric acid 3-{2-acetoxy-5-[((S)-1,2,3-trimethoxy-10-methylsulfanyl-9-oxo-5,6,7,9-tetrahydro-benzo[a]heptalen-7-ylcarbamoyl)-methylcarbamoyloxymethyl]-phenyl}-propyl ester assessed as Celite-supported formulation of Pseudomonas cepacia lipase PS-mediated compound formation in presence of pH 7 phosphate buffer by reversed-phase HPLC. In kind it is ADME.

A short description of data set [10]: Drug level treated with 9-[4-(1,2-Diphenyl-but-1-enyl)-phenylcarbamoyl]-nonanoic acid 3-{2-acetoxy-5-[((S)-1,2,3-trimethoxy-10-methylsulfanyl-9-oxo-5,6,7,9-tetrahydro-benzo[a]heptalen-7-ylcarbamoyl)-methylcarbamoyloxymethyl]-phenyl}-propyl ester assessed as porcine pancreas lipase type 2-mediated compound formation in presence of pH 7 phosphate buffer by reversed-phase HPLC. The format is ADME, Sus scrofa. The following applies: pig. In short, it runs like this: (§1)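 Analytical-scale incubation was run overnight in 15:85 DMSO/phosphate buffer (20 mM, pH 7) with 1% n-BuOH and porcine pancreatic lipase. Starting-material hydrolysis and released products were quantified by reversed-phase HPLC.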

A short description of data set [11]: Stability assessed as porcine pancreas lipase type 2-mediated drug hydrolysis in presence of pH 7 phosphate buffer by reversed-phase HPLC. In kind it is ADME, Sus scrofa. Conditions: pig, porcine pancreas lipase type 2, pH 7; read-out: Drug degradation. In short, it runs like this:
as §1

Data set [12] can be described thus: Drug metabolism assessed as porcine pancreas lipase type 2-mediated 10-(4-(1,2-diphenylbut-1-enyl)phenylamino)-10-oxodecanoic acid formation in presence of pH 7 phosphate buffer by reversed-phase HPLC. The following applies: pig. In kind it is ADME, Sus scrofa. In outline: as §1

The structures appear in SMILES notation.

As usually defined, the GI50 is the concentration giving 50% growth inhibition. For the molecule `CC/C(=C(\c1ccccc1)c1ccc(NC(=O)CCCSSCCCC(=O)OCCCc2cc(COC(=O)NCC(=O)N[C@H]3CCc4cc(OC)c(OC)c(OC)c4-c4ccc(SC)c(=O)cc43)ccc2OC(C)=O)cc1)c1ccccc1`, the GI50 in the data set with HeLa is 2.8 µM; in the data set on MCF7, 0.71 µM; in the data set with HepG2 it was > 30 µM. Also, the results for the Stability result in [1] and in [6] were “Unstable” and “Stable”, respectively. Also, the Drug metabolism entry in data set [2] and in [5] was “Metabolite_Detected” each time. Moreover, the Activity_index in [3] is 0.147. The metabolised in data set [4] is 88%. Also, the results for the Activity in data set [7] and in [8] were 344 nm and -46.47 mV, respectively.

Regarding `CC/C(=C(\c1ccccc1)c1ccc(N)cc1)c1ccccc1`, the values for the GI50 in the data set on HeLa and in the data set on HepG2 were > 30 µM and 28.2 µM, respectively. Moreover, the Drug uptake entry in data set [9] and in data set [10] was “Active” each time.

With `CC/C(=C(\c1ccccc1)c1ccc(NC(=O)CCCCCCCCC(=O)OCCCc2cc(COC(=O)NCC(=O)N[C@H]3CCc4cc(OC)c(OC)c(OC)c4-c4ccc(SC)c(=O)cc43)ccc2OC(C)=O)cc1)c1ccccc1`, the figures for the GI50 with HeLa, in the data set on MCF7 and with HepG2 were 4.2 µM, 0.87 µM and > 30 µM, respectively. Further, the Stability result in data set [1] is on record as “Unstable”; in data set [6], “Stable”. Also, the metabolised in data set [11] was found to be 85%. Moreover, in data set [3], the Activity_index is given as 0.17. Moreover, the Drug metabolism result in data set [12] is “Metabolite_Detected”. The Activity in [7] was 412.9 nm; in [8] it was -33.51 mV.

Take `CC/C(=C(\c1ccccc1)c1ccc(NC(=O)CCCSSCCCC(=O)O)cc1)c1ccccc1`: the GI50 in the data set with HeLa, with MCF7 and in the data set on HepG2 was > 30 µM each time.

With `CC/C(=C(\c1ccccc1)c1ccc(NC(=O)CCCCCCCCC(=O)O)cc1)c1ccccc1`, the figures for the GI50 with HeLa, with MCF7 and in the data set with HepG2 were > 30 µM, > 30 µM and 25.6 µM, respectively. The Drug uptake entry in [10] is recorded as “Active”.

In the case of `COc1cc2c(c(OC)c1OC)-c1ccc(SC)c(=O)cc1[C@@H](NC(=O)CN)CC2`, the Drug uptake result in [9] and in data set [10] was “Active” throughout.
